Screens from PubChem.
INS promoter act = TRM-6 insulin promoter activation; 0.81% of 130,000 active; activation, % at 2 µM; TRM-6 cells, insulin promoter eGFP reporter, imaging; plate-scaled: unstimulated 0, stimulated control 100;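 active = activation at 2 µM above a set limit, confirmed on inspection of the cell images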;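 note: share of cells whose green reporter signal exceeds an intensity cutoff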
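Material: Human fetal islet-derived TRM-6 cells with tamoxifen-inducible insulin promoter–eGFP reporter | Medium: Low-glucose (5.5 mM) medium with tamoxifen | Probe or stimulus: Tamoxifen inducer, 0.75 µM, in seeding medium | Schedule: Tamoxifen pre-incubation 15 h overnight, then compound exposure 48 h at 37 °C | Detection: High-content imaging of fixed cells with Hoechst nuclear stain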
Starred values were filed as active, the others as inactive. Only a selection was taken, and hits are over-represented in it overall.

SMILES | INS promoter act
CCOC(=O)CSc1nc2c(sc3ccc([N+](=O)[O-])cc32)c(=O)n1Cc1ccco1 | -9.1
CC(=O)Nc1c(C(=O)c2ccccc2)oc2ccccc12 | -71.4
Cc1ccc(/C=C/C(=O)c2ccc(C)cc2)cc1 | 366.7
COc1nc2c(C)cccc2cc1-c1noc(-c2ccco2)n1 | -9.1
O=C(c1ccco1)N1CCN(C(c2ccc(Cl)cc2)c2nnnn2Cc2ccccc2)CC1 (centres undefined) | 6.7
CC(Sc1nc(NCc2ccccc2)nc(N2CCOCC2)n1)C(=O)Nc1ccccc1 (centres undefined) | 7.7
O=C(CSc1nc2ccccc2s1)Nc1nccs1 | -2.8
CCN(CC)C(=S)SCC(=O)c1ccc(Br)cc1 | 381.3*
CCOC(=O)c1ccc(CNCc2ccc(Br)cc2)cc1 | 0.0
COc1ccc(/C=N\NC(=O)c2cccc(Br)c2)c(OC)c1 | -7.1
CCOc1cccc(N2C(=O)CC(N3CCN(c4ccc(S(=O)(=O)CC)cc4)CC3)C2=O)c1 (centres undefined) | 80.0*
CC(C)(C)OC(=O)NNC(=O)C12CC3CC(CC(C3)C1)C2 | -9.1
COc1ccc(-c2csc(-c3cc4ccccc4oc3=N)n2)cc1 | 0.0
O=[N+]([O-])c1ccc(COc2ccc(CNc3ccccc3)cc2)cc1 | 0.0
COC(=O)c1c(O)cc(C(C)(C)C)n(-c2ccccc2)c1=O | -1.6
CC(C)C(=O)c1cc2c(cc1NC(=O)c1cccs1)OCCO2 | -71.4
COc1ccccc1N1CCN(C(=O)C2CCN(S(=O)(=O)c3ccc(C)cc3)CC2)CC1 | -5.9
CC(C)C(=O)Nc1cccc(NC(=O)c2cc3ccccc3o2)c1 | -78.6
NC(=O)C1(N2CCCCC2)CCN(Cc2ccccc2Cl)CC1 | 456.3*
O=S(=O)(Cc1cccc(C(F)(F)F)c1)c1ncn[nH]1 | -5.9
C=CCSc1nnc(NC(=O)CSc2ccccn2)s1 | 425.0*
O=C(NCc1ccc(OC(F)(F)F)cc1)C1CC(c2ccccc2[N+](=O)[O-])=NO1 (centres undefined) | -7.3
Cc1cccc(OCC(=O)Nc2ccc(N3CCN(C(=O)c4ccccc4)CC3)cc2)c1 | 2.9
COc1cccc(CNC(=O)c2ccc(S(=O)(=O)N3CCCC3)cc2)c1 | -7.0
COc1cc(N2CCCC2)c(OC)cc1/C=C1/NC(=S)NC1=O | 153.8
SMILES | INS promoter act
CC(c1ccccc1)n1cc(C(=O)NCc2cccnc2)nn1 (centres undefined) | 0.0
NC(=O)C1CC(=O)N(c2ccc(OCc3c(Cl)cccc3Cl)cc2)C1 (centres undefined) | 0.0
CCN1/C(=C/C=C/C=C/c2sc3ccccc3[n+]2CC)Sc2ccccc21 | 354.5*
CCSc1nnc(-c2cc(Br)ccc2N=Cc2c(C)[nH]n(-c3ccccc3)c2=O)c(=O)[nH]1 | 356.3*
CC1CCN(S(=O)(=O)c2ccc(C(=O)Nc3nnc(-c4ccccn4)o3)cc2)CC1 | 136.4
Cc1c(Cl)c(C(F)(F)F)nn1CC(=O)N1CCSCC1 | -100.0
O=C(c1ccco1)N1CCN(C(c2ccccn2)c2nnnn2C2CCCC2)CC1 (centres undefined) | 195.2
CC(C)CC(NC(=O)c1ccccc1NC(=O)c1ccccc1)C(=O)O (centres undefined) | -5.9
COc1ccc(N2C(=O)N(Cc3ccccc3F)c3ccccc3S2(=O)=O)cc1 | 136.4
CCOc1ccc(NC2=NCC(=O)N2Cc2cccs2)cc1 | -8.6
O=C(NCc1ccc(F)cc1)C(=O)NCC1OCCN1S(=O)(=O)c1cccs1 (centres undefined) | 0.0
O=C(Nc1cccc(Cl)c1)c1ccc(-n2cncn2)c([N+](=O)[O-])c1 | 6.5
O=C(Nc1ccccc1)c1ccc2c(c1)OCCO2 | 8.6
O=C(NCCC1=CCCCC1)C1CCN(S(=O)(=O)c2ccc(Br)s2)CC1 | -5.6
CCNc1c(NC(C)=O)c(=O)oc2ccccc12 | 200.0*
CCOC(=O)c1[nH]c(C)c(C(=O)N2CCN(C(=O)OCC)CC2)c1CC | -9.1
CCC(CC)C(=O)NCCc1ccc(OC)cc1 | 3.4
Cc1ccc(C2C(C#N)=C(N)Oc3n[nH]c(-c4cccs4)c32)s1 (centres undefined) | 9.1
CCCCn1c(SCC(=O)NNC(=O)c2ccco2)nnc1-c1ccco1 | 6.7
C=C(C)c1cccc(C(C)(C)NC(=O)N2CCN(c3ccccc3OC)CC2)c1 | -7.7
COc1ccc(S(=O)(=O)NCCc2ccc(F)cc2)cc1 | -90.9
O=C(Nc1ccccc1)OCc1cncs1 | 5.9
O=C(COC(=O)CCOc1ccccc1)Nc1ncc(Cl)cc1Cl | 0.0
CC1(C)CC(=O)C2=C(C1)Nc1cc3c(cc1C2c1ccc(F)cc1)OCO3 (centres undefined) | 100.0*
CCOC(=O)CSc1nc2ccc(N3CCOCC3)cc2c(=O)n1Cc1ccc2c(c1)OCO2 | -3.8
SMILES | INS promoter act
O=C(COc1ccc(S(=O)(=O)N2CCCC2)cc1Cl)NCc1ccc2c(c1)OCO2 | -5.3
O=C1NC(=O)C(CC(=O)N(Cc2ccco2)C2(C(=O)NC3CCCC3)CCCCC2)N1 (centres undefined) | 0.0
O=C(COc1ccc(S(=O)(=O)NC2CCCCC2)cc1Cl)NCc1ccc2c(c1)OCO2 | 100.0*
O=S(=O)(NC1CCCCC1NS(=O)(=O)c1ccc(F)cc1)c1ccc(F)cc1 (centres undefined) | 513.3*
CC1=CC(C)(C)N(C(=O)Nc2ccccc2)c2ccccc21 | 0.0
CCOC(=O)N1CCN(C(=O)c2ccccc2NC(C)=O)CC1 | 3.7
Cc1ccc(C(=O)N/C(=C\c2ccc(-c3cccc([N+](=O)[O-])c3)o2)C(=O)NC(C)(C)C)cc1 | -7.4
O=C(NCCC1=CCCCC1)C1CCN(S(=O)(=O)N2CCCC2)CC1 | -7.1
Cc1ccc(S(=O)(=O)Nc2ccc3nc(-c4cccn4C)[nH]c3c2)cc1 | 0.0
COC(=O)COc1ccc(-c2ccc(F)cc2)cc1C=O | 450.0*
NS(=O)(=O)c1ccc(NC(=O)C2COc3ccccc3O2)cc1 (centres undefined) | 4.2
O=C(/C=C/c1ccc(N2CCC(c3ccccc3)=N2)cc1)c1ccccc1 | 455.6*
CCN(CC)C1=NC=CC(c2ccccc2)=CC1C (centres undefined) | 3.2
Cc1c(NC(=O)C(C)OC(=O)c2ccc([N+](=O)[O-])s2)c(=O)n(-c2ccccc2)n1C (centres undefined) | 136.4
CC(=O)Nc1ccc(-c2nn[nH]n2)cc1Cl | -8.6
CC(C)CC(=O)NC(=S)Nc1ccc(S(=O)(=O)N2CCN(C)CC2)cc1 | 7.7
Cn1c(N)c(C(=O)COC(=O)c2ccc3c(c2)OCCO3)c(=O)n(C)c1=O | -9.7
COc1cc(CCC(=O)Nc2ccc(Cl)c(C(F)(F)F)c2)cc(OC)c1OC | 276.9*
CCN(CC)CCOC(=O)c1ccc(NC(=O)c2cn(-c3ccccc3)nc2-c2cccs2)cc1 | 0.0
COc1cc2c(cc1OC)C(C(=O)Nc1cccc(C)n1)C(c1cccnc1)N(C)C2=O (centres undefined) | 0.0
CCCCOc1ccc(C2C3CN(C(=O)OCC)CC=C3C(C#N)=C(N)C2(C#N)C#N)cc1OC (centres undefined) | 5.4
CCOC(=O)C1=C(C)Nc2ccccc2N=C1NC(=O)Cc1ccc(Cl)c(Cl)c1 | 190.5
COc1ccc(N=C2SC(C(=O)Nc3ccc(OC)cc3)CC(=O)N2CCN2CCOCC2)cc1 (centres undefined) | 0.0
O=C(/C=C/c1ccccc1)Nc1cccc(S(=O)(=O)Nc2ccccc2F)c1 | -7.7
COc1cc(/C=N/NC(=O)c2ccc(-c3ccccc3)cc2)cc(OC)c1OC | 442.9*
